Values after ≈ are worked out from the molar mass of the structure shown.
Tests used:
Type in all cases: functional
Vibrio = test: Antibacterial activity against Vibrio species after 18 hrs
In short: (§1)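 Disc diffusion (Kirby–Bauer) on Mueller-Hinton agar inoculated with fresh bacteria at 1-5 × 10^4 cfu mL-1. Compounds were dissolved in DMF at a range of concentrations, and discs were placed in triplicate. Plates were incubated at 30 °C for 18 h. MIC was taken as the lowest concentration giving no visible bacterial growth on the plate.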

Bacillus subtilis = test: Antibacterial activity against Bacillus subtilis MTCC 441 after 18 hrs; conditions: MTCC 441, 18 h; in short: as §1
Pseudomonas aeruginosa = test: Antibacterial activity against Pseudomonas aeruginosa MTCC 424 after 18 hrs; conditions: MTCC 424, 18 h; in short: as §1
Escherichia coli = test: Antibacterial activity against Escherichia coli MTCC 448 after 18 hrs; conditions: MTCC 448, 18 h; in short: as §1
[1] = system: Staphylococcus epidermidis; test: Antibacterial activity against Staphylococcus epidermidis MTCC 435 after 18 hrs; conditions: MTCC 435, 18 h; in short: as §1

Compound | MIC (Vibrio) [µg/mL] | MIC (Bacillus subtilis) [µg/mL] | MIC (Pseudomonas aeruginosa) [µg/mL] | MIC (Escherichia coli) [µg/mL] | MIC [1] [µg/mL]
O=C(NNS(=O)(=O)c1ccc(F)cc1)c1cccnc1Nc1ccc(F)cc1 | 22 (≈ 54.4 µM) | 10 (≈ 24.7 µM) | > 25 | 13 (≈ 32.1 µM) | 20 (≈ 49.5 µM)
COc1ccc(Nc2ncccc2C(=O)NNS(=O)(=O)c2ccc(C)cc2)cc1 | 19 (≈ 46.1 µM) | 8 (≈ 19.4 µM) | > 25 | 15 (≈ 36.4 µM) | 17 (≈ 41.2 µM)
O=C(NNS(=O)(=O)c1ccccc1)c1cccnc1Nc1ccccc1 | 20 (≈ 54.3 µM) | 17 (≈ 46.1 µM) | > 25 | 20 (≈ 54.3 µM) | 21 (≈ 57 µM)
CC(=O)Nc1ccc(S(=O)(=O)NNC(=O)c2cccnc2Nc2ccc(F)cc2)cc1 | 22 (≈ 49.6 µM) | 16 (≈ 36.1 µM) | > 25 | 20 (≈ 45.1 µM) | 19 (≈ 42.8 µM)
Cc1ccc(S(=O)(=O)NNC(=O)c2cccnc2Nc2ccc(Cl)cc2)cc1 | 23 (≈ 55.2 µM) | 9 (≈ 21.6 µM) | > 25 | 16 (≈ 38.4 µM) | 14 (≈ 33.6 µM)

More lines, now with the values ahead:

MIC (Vibrio) [µg/mL] | MIC (Bacillus subtilis) [µg/mL] | MIC (Pseudomonas aeruginosa) [µg/mL] | MIC (Escherichia coli) [µg/mL] | MIC [1] [µg/mL] | Compound
21 (≈ 49.9 µM) | 10 (≈ 23.8 µM) | > 25 | 18 (≈ 42.8 µM) | 16 (≈ 38 µM) | O=C(NNS(=O)(=O)c1ccc(Cl)cc1)c1cccnc1Nc1ccc(F)cc1
13 (≈ 51.9 µM) | 18 (≈ 71.9 µM) | 22 (≈ 87.9 µM) | 15 (≈ 59.9 µM) | 20 (≈ 79.9 µM) | Nc1ccc(S(=O)(=O)Nc2ncccn2)cc1 [SULFADIAZINE]
> 512 | > 128 | > 512 | > 128 | > 512 | Nc1ccc(S(N)(=O)=O)cc1 [SULFANILAMIDE]

Source: ChEMBL document CHEMBL1144562, “Synthesis of a new class of 2-anilino substituted nicotinyl arylsulfonylhydrazides as potential anticancer and antibacterial agents” (2007)
